Data from ChEMBL document CHEMBL1138900, “2,5-diketopiperazines as potent, selective, and orally bioavailable oxytocin antagonists. 3. Synthesis, pharmacokinetics, and in vivo potency” (J Med Chem, 2006).
In brackets after ≈: the same amount, converted by molar mass. Where a SMILES comes first, the peptide text is derived from it. Bridges are numbered along the chain shown (N, C = ends). [ ]: non-standard residue; d: D form. Orn = NCCC[C@H](N)C(=O)O; Mpa = O=C(O)CCS

Legend:
[1] = Clearance in dog; format: ADME, organism-based, Canis lupus familiaris; conditions: in vivo
Method in brief: (§1)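 Dog pharmacokinetics, n = 3; dosed at 0.6 mg/kg in 5% DMSO/95% PEG400. AUC reported as ng·h mL⁻¹ and clearance as mL min⁻¹ kg⁻¹.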

[2] = Oral bioavailability in rat; format: ADME, organism-based; conditions: in vivo
[3] = Clearance in rat; format: ADME, organism-based; conditions: in vivo
Method in brief: (§2)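 Rat pharmacokinetics, n = 4; dosed at 5 mg/kg in 5% DMSO/95% PEG400. AUC in ng·h mL⁻¹, clearance in mL min⁻¹ kg⁻¹, half-life in h.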

[4] = Oral bioavailability in dog; format: ADME, organism-based, Canis lupus familiaris; conditions: in vivo
[5] = Lipophilicity, log D by CHI method; format: physicochemical; conditions: read-out: Log D
Method in brief: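 Lipophilicity determined by an HPLC-based method.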

[6] = AUC in rat; format: ADME, organism-based; parameters: concentration or dose not given beside the values; conditions: plasma; method in brief: as §2
Oxytocin receptor [7] = biological target: T1, Oxytocin receptor (Homo sapiens, UniProt P30559); assay: Displacement of [3H]oxytocin from human OTR
T1 sequence (P30559 whole entry): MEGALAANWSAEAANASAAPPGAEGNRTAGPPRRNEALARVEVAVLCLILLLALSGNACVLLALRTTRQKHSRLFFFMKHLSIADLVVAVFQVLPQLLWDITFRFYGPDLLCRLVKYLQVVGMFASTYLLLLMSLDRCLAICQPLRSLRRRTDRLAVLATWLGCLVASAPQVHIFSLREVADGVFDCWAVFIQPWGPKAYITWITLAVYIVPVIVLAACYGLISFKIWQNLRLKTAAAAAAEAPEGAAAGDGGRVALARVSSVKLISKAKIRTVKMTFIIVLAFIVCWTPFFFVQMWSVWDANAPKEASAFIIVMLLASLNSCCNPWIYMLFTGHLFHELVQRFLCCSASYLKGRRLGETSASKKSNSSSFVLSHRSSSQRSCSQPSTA

[8] = AUC in dog; format: ADME, organism-based, Canis lupus familiaris; parameters: concentration or dose not given beside the values; conditions: plasma; method in brief: as §1
[9] = Solubility of the compound; format: physicochemical
Method in brief: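 Aqueous solubility (mg mL⁻¹) measured by precipitation followed by HPLC.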

Rattus norvegicus = assay: Reduction in oxytocin-induced uterine contraction in iv dosed anaesthetized rat; format: functional, organism-based
Method in brief: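 Anaesthetized rats; uterine contractions elicited by iv oxytocin at a standard dose of 0.3 ug/kg. Test compound then given iv in rising doses (0.1, 0.3, 1 mg/kg) and the fall in contractility recorded. Plasma IC50 taken as the plasma concentration giving 50% inhibition of the response to the standard oxytocin dose.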

Oxytocin receptor [10] = biological target: T2, Oxytocin receptor (Rattus norvegicus, UniProt P70536); assay: Displacement of [3H]oxytocin from rat OTR
T2 sequence (P70536 whole entry): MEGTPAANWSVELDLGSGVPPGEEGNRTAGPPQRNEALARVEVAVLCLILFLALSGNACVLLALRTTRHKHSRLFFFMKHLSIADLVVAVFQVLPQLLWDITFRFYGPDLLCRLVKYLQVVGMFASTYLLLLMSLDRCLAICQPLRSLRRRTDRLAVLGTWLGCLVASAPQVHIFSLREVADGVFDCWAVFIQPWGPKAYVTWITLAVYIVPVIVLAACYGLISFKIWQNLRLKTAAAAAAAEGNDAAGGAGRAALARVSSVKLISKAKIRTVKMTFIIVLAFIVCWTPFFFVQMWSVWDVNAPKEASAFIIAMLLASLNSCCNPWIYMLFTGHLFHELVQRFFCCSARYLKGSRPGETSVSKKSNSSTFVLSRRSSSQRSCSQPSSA

Row | clearance [1] [mL/min/kg] | bioavailability [2] [%] | clearance [3] [mL/min/kg] | bioavailability [4] [%] | chromatographic logD [5] | AUC [6] [ng·h/mL] | Ki (Oxytocin receptor [7]) [nM] | AUC [8] [ng·h/mL] | solubility [9] [µg/mL] | IC50 (Rattus norvegicus; Rattus norvegicus) [nM] | Ki (Oxytocin receptor [10]) [nM] | Compound | Activity (Rattus norvegicus) [mg/kg]
1 | 15 | 2 | 48 | 50 |  |  |  |  |  |  |  | CC(C)C[C@@H]1C(=O)N[C@H](C2Cc3ccccc3C2)C(=O)N1[C@@H](C(=O)NC(C)C)c1ccc(N(C)C)cc1 | 
2 |  |  |  |  | 2 |  |  |  |  |  |  | CC(C)C[C@@H]1C(=O)N[C@H](C2Cc3ccccc3C2)C(=O)N1[C@@H](C(=O)NCCN1CCCCC1)c1ccc(F)cc1 | 
3 |  |  |  |  | 3.3 |  |  |  |  |  |  | Cc1ccc([C@H](C(=O)NC(C)C)N2C(=O)[C@@H](C3Cc4ccccc4C3)NC(=O)[C@H]2CC(C)C)o1 | 
4 |  |  |  |  |  | 567 | 12.6 |  |  |  |  | CC(C)C[C@@H]1C(=O)N[C@H](C2Cc3ccccc3C2)C(=O)N1[C@@H](CO)c1ccc(F)cc1F | 
5 | 6 | 55 | 19 | 14 | 2.8 | 2350 | 0.126 | 200 | 159 (≈ 310 µM) |  |  | CC(C)C[C@@H]1C(=O)N[C@H](C2Cc3ccccc3C2)C(=O)N1[C@@H](C(=O)N(C)CCO)c1ccc(F)cc1F | 
6 |  |  |  |  | 3.2 |  |  |  |  |  |  | CC(C)C[C@@H]1C(=O)N[C@H](C2Cc3ccccc3C2)C(=O)N1[C@@H](C(=O)N(C)Cc1ccccn1)c1ccc(F)cc1 | 
7 | 23 | 48 | 34 | 14 | 3.3 |  | 3.98 |  |  |  |  | CC(C)C[C@@H]1C(=O)N[C@H](C2Cc3ccccc3C2)C(=O)N1[C@@H](C(=O)NC(C)(C)C)c1ccc2c(c1)OCO2 | 
8 | 8 | 41 | 16 | 7 | 3.2 | 2150 | 1.26 | 100 |  |  |  | CC(C)C[C@@H]1C(=O)N[C@H](C2Cc3ccccc3C2)C(=O)N1[C@@H](C(=O)N1CCOCC1)c1ccc(F)cc1F | 
9 | 21 | 30 | 53 | 5 | 1.7 | 805 | 0.631 | 23 | 216 (≈ 473 µM) |  |  | CC(C)C[C@@H]1C(=O)N[C@H](C2Cc3ccccc3C2)C(=O)N1[C@@H](C(=O)O)c1ccc(F)cc1F | 
10 |  |  |  |  | 3.3 |  |  |  |  |  |  | CC(C)C[C@@H]1C(=O)N[C@H](C2Cc3ccccc3C2)C(=O)N1[C@@H](C(=O)NCC(F)(F)F)c1ccc(F)cc1 | 
11 | 21 | 24 | 26 | 10 | 2.4 |  | 3.98 |  |  |  |  | CC(C)C[C@@H]1C(=O)N[C@H](C2Cc3ccccc3C2)C(=O)N1[C@@H](C(=O)NC(C)(C)C)c1ccc(N2CCC(O)CC2)cc1 | 
12 |  |  |  |  | 2.3 |  |  |  |  |  |  | CC(C)C[C@@H]1C(=O)N[C@H](C2Cc3ccccc3C2)C(=O)N1[C@@H](C(=O)NCCO)c1ccc(F)cc1 | 
13 |  |  |  |  | 3.4 |  |  |  |  |  |  | COc1ccc([C@H](C(=O)NC(C)(C)C)N2C(=O)[C@@H](C3Cc4ccccc4C3)NC(=O)[C@H]2CC(C)C)cc1F | 
14 |  | 12 | 19 |  | 2.8 | 540 | 0.631 |  | 187 (≈ 366 µM) |  |  | CC(C)C[C@@H]1C(=O)N[C@H](C2Cc3ccccc3C2)C(=O)N1[C@@H](C(=O)N1CC(O)C1)c1ccc(F)cc1F | 
15 |  |  |  |  | 3.4 |  |  |  |  |  |  | CCNS(=O)(=O)c1ccc(-c2ccc([C@H](C(=O)NC(C)(C)C)N3C(=O)[C@@H](C4Cc5ccccc5C4)NC(=O)[C@H]3CC(C)C)cc2)cc1 | 
16 | 4 | 17 | 22 | 37 | 3.3 | 660 | 0.631 | 710 | 1 (≈ 2.02 µM) |  |  | CC(C)C[C@@H]1C(=O)N[C@H](C2Cc3ccccc3C2)C(=O)N1[C@@H](C(=O)N1CCC1)c1ccc(F)cc1F | 
17 |  |  |  |  | 2.7 |  |  |  |  |  |  | CC(C)C[C@@H]1C(=O)N[C@H](C2Cc3ccccc3C2)C(=O)N1[C@@H](C(=O)N1CCN(C)CC1)c1ccc(F)cc1 | 
18 | 14 | 27 | 39 | 9 | 3.4 |  | 3.98 |  |  |  |  | CC(C)C[C@@H]1C(=O)N[C@H](C2Cc3ccccc3C2)C(=O)N1[C@@H](C(=O)NC(C)(C)C)c1ccc2c(c1)CCO2 | 
19 | 13 | 98 | 32 | 11 | 2.9 | 3690 | 0.398 | 82 | 89 (≈ 190 µM) |  |  | CNC(=O)[C@@H](c1ccc(F)cc1F)N1C(=O)[C@@H](C2Cc3ccccc3C2)NC(=O)[C@H]1CC(C)C | 
20 | 6 | 31 | 24 | 61 | 3 |  | 1.58 |  |  |  |  | CC[C@@H](C)[C@@H]1C(=O)N[C@H](C2Cc3ccccc3C2)C(=O)N1[C@@H](C(=O)NC(C)C)c1ccc(N2CCOCC2)cc1 | 
21 |  | 22 | 33 |  | 2.5 | 560 | 0.501 |  | 1 (≈ 2.2 µM) |  |  | CC(C)C[C@@H]1C(=O)N[C@H](C2Cc3ccccc3C2)C(=O)N1[C@@H](C(N)=O)c1ccc(F)cc1F | 
22 |  |  |  |  |  |  | 39.8 |  |  | 186 | 39.8 | CCOc1ccc(C[C@H]2NC(=O)CCSSC[C@@H](C(=O)N3CCC[C@H]3C(=O)N[C@@H](CCCN)C(=O)NCC(N)=O)NC(=O)[C@H](CC(N)=O)NC(=O)[C@H]([C@@H](C)O)NC(=O)[C@H]([C@@H](C)CC)NC2=O)cc1 [ATOSIBAN] ([Mpa][dY](Et)ITNCP[Orn]G-NH2; disulfide 1-6) | 0.63
